Tests used:
[1] = cited from earlier work
Jurkat cells = test: Annexin V-FITC/PI apoptosis assay by flow cytometry; type: cell-based, human; settings: 24 h, 4a at IC50 concentration
caspase-3 = test: Active caspase-3 expression by flow cytometry; type: cell-based, human; settings: Jurkat cells, 24 h, 4a at IC50 concentration
Method in brief: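 Jurkat cells were seeded at 1 × 10^6 cells per well and left 12 h, then exposed to the test compound for 24 h. Cells were harvested, fixed in 70% ice-cold ethanol at −20 °C for 30 min, and washed twice with PBS. They were stained with FITC anti-active caspase-3 antibody for 60 min at room temperature in the dark, washed, resuspended in PBS and analysed by flow cytometry.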

## CC(C)(C)C[C@@H]1N[C@@H](C(=O)N[C@H]2CC[C@H](O)CC2)[C@H](c2cccc(Cl)c2F)[C@]12C(=O)Nc1cc(Cl)ccc12 [MI-773]
[1]
  Stability in solution: low stability in solution

## CC[C@@]1(O)C(=O)OCc2c1cc1n(c2=O)Cc2cc3ccccc3nc2-1 [CPT, camptothecin]
Jurkat cells
  Apoptotic dying cells (M2, Annexin-V-FITC fluorescence intensity): 68%
Jurkat cells; Annexin V-FITC/PI
  Cells in late stage apoptosis: 14%
caspase-3
  Active caspase-3 expression (M2, apoptotic cells): > 54%
